Experimental data from ChEMBL document CHEMBL5608261, “Pharmacophore Establishment and Optimization of Saturated 1,6-Naphthyridine-Fused Quinazolinones that Inhibit Meningoencephalitis-Causing Naegleria fowleri” (J Med Chem, 2024).
≈ marks a conversion by molar mass, not a printed value.

System: SH-SY5Y
Assay: Cytotoxicity against human SH-SY5Y cells assessed as reduction in cell viability incubated for 72 hrs by CellTiter-Glo assay
Type: toxicity, cell-based
Details: sh-sy5y, 72 h
How it was run: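 SH-SY5Y cells at 2000 per well attached overnight at 37 °C. Compound from 20 mM DMSO stocks was added in triplicate as a dose series starting at 20 μM, with doxorubicin as positive control.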

SMILES | CC50 [µM]
COc1cc2nc3n(c(=O)c2cc1Cl)CC[C@@H]1[C@@H]3CCCN1CC(C)C | > 20
COc1cc2nc3n(c(=O)c2cc1Cl)CC[C@H]1[C@H]3CCCN1CC(C)C | 1
COc1cc2nc3n(c(=O)c2cc1Cl)CC[C@@H]1[C@@H]3CCCN1CC(C)C (racemic) | 1.8
Cc1cccc2nc3n(c(=O)c12)CC[C@@H]1[C@@H]3CCCN1C (racemic) | > 20
CN1CCC[C@H]2c3nc4cc(Cl)c(C(F)(F)F)cc4c(=O)n3CC[C@H]21 (racemic) | > 20
CN(C)CC(=O)N1CCC[C@@H]2c3nc4cc(Cl)c(Cl)cc4c(=O)n3CC[C@H]21 (racemic) | > 20
O=C(N1CCOCC1)N1CCC[C@@H]2c3nc4cc(Cl)c(Cl)cc4c(=O)n3CC[C@H]21 (racemic) | > 20
COc1cc2nc3n(c(=O)c2cc1Cl)CC[C@@H]1[C@@H]3CCCN1C (racemic) | > 20
O=c1c2cc(Cl)c(Cl)cc2nc2n1CC[C@@H]1[C@@H]2CCCN1Cc1cnccn1 (racemic) | > 20
O=C(C1CCOCC1)N1CCC[C@@H]2c3nc4cc(Cl)c(Cl)cc4c(=O)n3CC[C@H]21 (racemic) | > 20
CC(C)N1CCC[C@@H]2c3nc4cc(Cl)c(Cl)cc4c(=O)n3CC[C@H]21 (racemic) | > 20
CN1CCC[C@@H]2c3nc4cc(F)ccc4c(=O)n3CC[C@H]21 (racemic) | > 20
Cc1ccc2nc3n(c(=O)c2c1)CC[C@@H]1[C@H]3CCCN1C (racemic) | > 20
O=c1c2cc(Cl)c(Cl)cc2nc2n1CC[C@H]1NCCC[C@H]21 (racemic) | > 20
CN1CCC[C@@H]2c3nc4cc(Cl)ccc4c(=O)n3CC[C@H]21 (racemic) | > 20
COc1cc(Cl)cc2c(=O)n3c(nc12)[C@H]1CCCN(C)[C@@H]1CC3 (racemic) | > 20

SMILES | CC50 [µM]
CC(C)OCCN1CCC[C@@H]2c3nc4cc(Cl)c(Cl)cc4c(=O)n3CC[C@H]21 (racemic) | > 20
COc1cc2nc3n(c(=O)c2cc1C#N)CC[C@@H]1[C@@H]3CCCN1C (racemic) | > 20
O=c1c2cc(Cl)c(Cl)cc2nc2n1CC[C@@H]1[C@@H]2CCCN1Cc1ccccn1 (racemic) | > 20
COc1ccc2nc3n(c(=O)c2c1)CC[C@@H]1[C@H]3CCCN1C (racemic) | > 20
O=c1c2cc(Cl)c(Cl)cc2nc2n1CC[C@@H]1[C@@H]2CCCN1Cc1ccncc1 (racemic) | > 20
O=c1c2cc(Cl)c(Cl)cc2nc2n1CC[C@@H]1[C@@H]2CCCN1CC1CCOCC1 (racemic) | > 20
CN1CCC[C@@H]2c3nc4cc(-c5ccccc5)c(Cl)cc4c(=O)n3CC[C@H]21 (racemic) | 9.4
CN1CCC[C@@H]2c3nc4cccc(Cl)c4c(=O)n3CC[C@H]21 (racemic) | > 20
CN1CCC[C@H]2c3nc4ccc(C#N)cc4c(=O)n3CC[C@H]21 (racemic) | > 20
CC(C)CN1CCC[C@@H]2c3nc4cc(Cl)c(Cl)cc4c(=O)n3CC[C@H]21 (racemic) | > 20
O=c1c2cc(Cl)c(Cl)cc2nc2n1CC[C@@H]1[C@@H]2CCCN1Cc1ccccc1 (racemic) | > 20
CN(C)C(=O)CN1CCC[C@@H]2c3nc4cc(Cl)c(Cl)cc4c(=O)n3CC[C@H]21 (racemic) | > 20
CN1CCC[C@H]2c3nc4cc(C(F)(F)F)ccc4c(=O)n3CC[C@H]21 (racemic) | > 20
O=c1c2cc(Cl)c(Cl)cc2nc2n1CC[C@@H]1[C@@H]2CCCN1CC1CC1 (racemic) | 4.8
O=C(c1ccccc1)N1CCC[C@@H]2c3nc4cc(Cl)c(Cl)cc4c(=O)n3CC[C@H]21 (racemic) | > 20

System: not listed separately
Assay: Kinetic solubility of compound at pH 7.4 incubated for 24 hrs by HPLC analysis
Type: physicochemical
Details: buffer, pH 7.4, read-out: Kinetic_solubility

solubility kinetic at 24 h [µM] | SMILES
2.6 (≈ 0.977 µg/mL) | COc1cc2nc3n(c(=O)c2cc1Cl)CC[C@H]1[C@H]3CCCN1CC(C)C

System: Naegleria fowleri
Assay: Anti-ameobic activity against Naegleria fowleri Nf69 (ATCC 30215) trophozoites assessed as inhibition of amoeba growth incubated for 48 hrs by CellTiter-Glo assay
Type: functional, organism-based
Details: not given
How it was run: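 Axenic Nf69 trophozoites were seeded at 1 × 10^4 cells/mL in Nelson's complete medium with 10% heat-inactivated FBS. Compound was added at 20 to 0.375 μM (lower ranges for very potent compounds), with vehicle controls, for 48 h at 37 °C and 5% CO2. CellTiter-Glo luminescence gave % growth inhibition versus controls, and triplicate means were fitted to dose–response curves for EC50.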

SMILES | EC50 [µM]
COc1cc2nc3n(c(=O)c2cc1Cl)CC[C@@H]1[C@@H]3CCCN1CC(C)C | 0.62
COc1cc2nc3n(c(=O)c2cc1Cl)CC[C@@H]1[C@@H]3CCCN1CC(C)C (racemic) | 0.17

Same assay, conditions: Naegleria fowleri, Nf69 (ATCC 30215), 48 h

SMILES | EC50 [µM]
COc1cc2nc3n(c(=O)c2cc1Cl)CC[C@H]1[C@H]3CCCN1CC(C)C | 0.027
Cc1cccc2nc3n(c(=O)c12)CC[C@@H]1[C@@H]3CCCN1C (racemic) | > 10
CN1CCC[C@H]2c3nc4cc(Cl)c(C(F)(F)F)cc4c(=O)n3CC[C@H]21 (racemic) | 0.27
CN(C)CC(=O)N1CCC[C@@H]2c3nc4cc(Cl)c(Cl)cc4c(=O)n3CC[C@H]21 (racemic) | 0.72
O=C(N1CCOCC1)N1CCC[C@@H]2c3nc4cc(Cl)c(Cl)cc4c(=O)n3CC[C@H]21 (racemic) | > 10
COc1cc2nc3n(c(=O)c2cc1Cl)CC[C@@H]1[C@@H]3CCCN1C (racemic) | 0.43
O=c1c2cc(Cl)c(Cl)cc2nc2n1CC[C@@H]1[C@@H]2CCCN1Cc1cnccn1 (racemic) | 0.05
O=C(C1CCOCC1)N1CCC[C@@H]2c3nc4cc(Cl)c(Cl)cc4c(=O)n3CC[C@H]21 (racemic) | > 10
CC(C)N1CCC[C@@H]2c3nc4cc(Cl)c(Cl)cc4c(=O)n3CC[C@H]21 (racemic) | 0.04
CN1CCC[C@@H]2c3nc4cc(F)ccc4c(=O)n3CC[C@H]21 (racemic) | > 10
Cc1ccc2nc3n(c(=O)c2c1)CC[C@@H]1[C@H]3CCCN1C (racemic) | 2.8
O=c1c2cc(Cl)c(Cl)cc2nc2n1CC[C@H]1NCCC[C@H]21 (racemic) | 1.6
CN1CCC[C@@H]2c3nc4cc(Cl)ccc4c(=O)n3CC[C@H]21 (racemic) | 6
COc1cc(Cl)cc2c(=O)n3c(nc12)[C@H]1CCCN(C)[C@@H]1CC3 (racemic) | > 10
CC(C)OCCN1CCC[C@@H]2c3nc4cc(Cl)c(Cl)cc4c(=O)n3CC[C@H]21 (racemic) | 0.0004
COc1cc2nc3n(c(=O)c2cc1C#N)CC[C@@H]1[C@@H]3CCCN1C (racemic) | 3.8
O=c1c2cc(Cl)c(Cl)cc2nc2n1CC[C@@H]1[C@@H]2CCCN1Cc1ccccn1 (racemic) | 2.53
COc1ccc2nc3n(c(=O)c2c1)CC[C@@H]1[C@H]3CCCN1C (racemic) | > 10
O=c1c2cc(Cl)c(Cl)cc2nc2n1CC[C@@H]1[C@@H]2CCCN1Cc1ccncc1 (racemic) | 0.48
O=c1c2cc(Cl)c(Cl)cc2nc2n1CC[C@@H]1[C@@H]2CCCN1CC1CCOCC1 (racemic) | 0.007
CN1CCC[C@@H]2c3nc4cc(-c5ccccc5)c(Cl)cc4c(=O)n3CC[C@H]21 (racemic) | 2.1
CN1CCC[C@@H]2c3nc4cccc(Cl)c4c(=O)n3CC[C@H]21 (racemic) | > 10
CN1CCC[C@H]2c3nc4ccc(C#N)cc4c(=O)n3CC[C@H]21 (racemic) | 2.1
CC(C)CN1CCC[C@@H]2c3nc4cc(Cl)c(Cl)cc4c(=O)n3CC[C@H]21 (racemic) | 0.007
O=c1c2cc(Cl)c(Cl)cc2nc2n1CC[C@@H]1[C@@H]2CCCN1Cc1ccccc1 (racemic) | 0.72
CN(C)C(=O)CN1CCC[C@@H]2c3nc4cc(Cl)c(Cl)cc4c(=O)n3CC[C@H]21 (racemic) | 0.3
CN1CCC[C@H]2c3nc4cc(C(F)(F)F)ccc4c(=O)n3CC[C@H]21 (racemic) | 6.9
O=c1c2cc(Cl)c(Cl)cc2nc2n1CC[C@@H]1[C@@H]2CCCN1CC1CC1 (racemic) | 0.002
O=C(c1ccccc1)N1CCC[C@@H]2c3nc4cc(Cl)c(Cl)cc4c(=O)n3CC[C@H]21 (racemic) | > 10

System: not listed separately
Assay: Metabolic stability in CD-1 mouse liver microsomes assessed as half-life incubated for 60 mins by LC-MS/MS analysis
Type: ADME, Microsome
Details: 1 h
How it was run: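 Half-life measured in CD-1 mouse liver microsomes with NADPH over a 60 min exposure.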

t1/2 [min] | SMILES
9.8 | CC(C)OCCN1CCC[C@@H]2c3nc4cc(Cl)c(Cl)cc4c(=O)n3CC[C@H]21 (racemic)
67.2 | O=c1c2cc(Cl)c(Cl)cc2nc2n1CC[C@@H]1[C@@H]2CCCN1CC1CCOCC1 (racemic)
19.7 | CC(C)CN1CCC[C@@H]2c3nc4cc(Cl)c(Cl)cc4c(=O)n3CC[C@H]21 (racemic)
18.3 | O=c1c2cc(Cl)c(Cl)cc2nc2n1CC[C@@H]1[C@@H]2CCCN1CC1CC1 (racemic)

SMILES | t1/2 [min]
CC(C)N1CCC[C@@H]2c3nc4cc(Cl)c(Cl)cc4c(=O)n3CC[C@H]21 (racemic) | 41.1

System: not listed separately
Assay: Selectivity index, ratio of CC50 for cytotoxicity against human SH-SY5Y cells to EC50 for anti-amoebic activity against Naegleria fowleri Nf69 (ATCC 30215) assessed as inhibition of amoeba growth
Type: toxicity, cell-based
Details: not given

SMILES | Ratio CC50/EC50
COc1cc2nc3n(c(=O)c2cc1Cl)CC[C@@H]1[C@@H]3CCCN1CC(C)C | > 32.3
COc1cc2nc3n(c(=O)c2cc1Cl)CC[C@@H]1[C@@H]3CCCN1CC(C)C (racemic) | 10.6

Same assay, conditions: SH-SY5Y cells, read-out: Ratio CC50/EC50

SMILES | selectivity ratio
COc1cc2nc3n(c(=O)c2cc1Cl)CC[C@H]1[C@H]3CCCN1CC(C)C | 38
O=c1c2cc(Cl)c(Cl)cc2nc2n1CC[C@@H]1[C@@H]2CCCN1CC1CC1 (racemic) | 2400
